Test results published in ChEMBL document CHEMBL1150284, “Synthesis, characterization, and metabolic stability of porphyrin-peptide conjugates bearing bifunctional signaling sequences” (J Med Chem, 2008).
Numbered stars: 1 amine (or outer) side, 2 acyl side, 3 side chain; on linkers, the order of the positions; unused ones are H or OH. Square brackets hold non-standard residues; d marks the D form. Peptide text beside a SMILES is read from it. * marks the point of attachment. X1 = O=C(COCC(=O)*)Nc1ccc(-c2c3nc(c(-c4ccccc4)c4ccc([nH]4)c(-c4ccccc4)c4nc(c(-c5ccccc5)c5ccc2[nH]5)C=C4)C=C3)cc1; NH(CH2CH2O)6CH2CO = O=C(COCCOCCOCCOCCOCCOCCN[*:1])[*:2]

Experiments:
[1] = Stability at pH 7.4 after 24 hrs; type: physicochemical; conditions: buffer, pH 7.4, 24 h
In short: (§1)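 Nonenzymatic hydrolysis: 100 µM conjugate in 50 mM PBS pH 7.4 or 50 mM acetate buffer pH 5.0, 37 °C for 24 h; products identified by MALDI-TOF MS with CCA matrix.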

HEp-2 [2] = experiment: Cytotoxicity against human HEp2 cells in dark up to 100 uM; type: functional, cell-based
In short: (§2)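 HEp2 cells (DMEM/Advanced MEM 50:50, 5% FBS) plated 10000/well, 36–48 h attachment; exposed to rising conjugate concentrations up to 100 µM overnight in dark. Viability by Cell Titer Blue fluorescence 520/584 nm, normalized to untreated (100%) and 0.2% saponin-treated (0%) cells.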

[3] = Drug uptake in human HEp2 cells at 10 uM; type: ADME, cell-based; conditions: hep-2, 10 µM, TDE = time-dependent effect
In short: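 HEp2 cells seeded 10000/well, grown 36 h, then given 10 µM conjugate (diluted from 10 mM water stock) for 0, 1, 2, 4, 8, 24 h. After PBS wash, lysis in 0.25% Triton X-100/PBS; conjugate read by fluorescence 440/650 nm, cell number by CyQuant.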

[4] = Stability at pH 5.0 after 24 hrs; type: physicochemical; conditions: buffer, pH 5, 24 h; in short: as §1
HEp-2 [5] = experiment: Phototoxicity against human HEp2 cells on exposure of 1 J/cm'2 light up to 10 uM; type: functional, cell-based
In short: (§3)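 HEp2 cells plated as for dark assay, loaded with 0, 0.625, 1.25, 2.5, 5, 10 µM conjugate; medium swapped for one with 50 mM HEPES pH 7.4, cells on ice irradiated 20 min by 100 W halogen lamp through 610 nm long-pass filter and water IR filter (~1 J/cm2). Overnight incubation, then Cell Titer Blue viability read as in dark assay.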

HEp-2 [6] = experiment: Phototoxicity against human HEp2 cells on exposure of 1 J/cm'2 light; type: functional, cell-based; conditions: HEp-2, light or radiation study; in short: as §3
HEp-2 [7] = experiment: Cytotoxicity against human HEp2 cells in dark; type: functional, cell-based; in short: as §2

In the case of `CSCC[C@H](NC(=O)COCCOCCOCCOCCOCCOCCNC(=O)COCC(=O)Nc1ccc(-c2c3nc(c(-c4ccccc4)c4ccc([nH]4)c(-c4ccccc4)c4nc(c(-c5ccccc5)c5ccc2[nH]5)C=C4)C=C3)cc1)C(=O)NCC(=O)N[C@@H](CC(C)C)C(=O)NCC(=O)N[C@@H](CC(C)C)C(=O)N[C@@H](Cc1cnc[nH]1)C(=O)N[C@@H](CC(C)C)C(=O)N[C@@H](CC(C)C)C(=O)N[C@H](C(=O)N[C@@H](CC(C)C)C(=O)N[C@@H](C)C(=O)N[C@@H](C)C(=O)N[C@@H](C)C(=O)N[C@@H](CC(C)C)C(=O)N[C@@H](CCC(N)=O)C(=O)NCC(=O)N[C@@H](C)C(=O)N[C@@H](Cc1c[nH]c2ccccc12)C(=O)N[C@@H](CO)C(=O)N[C@@H](CCC(N)=O)C(=O)N[C@@H](C)C(=O)N1CCC[C@H]1C(=O)N1CCC[C@H]1C(=O)N[C@@H](CCCCN)C(=O)N[C@@H](CCCCN)C(=O)N[C@@H](CCCCN)C(=O)N[C@@H](CCCNC(=N)N)C(=O)N[C@@H](CCCCN)C(=O)N[C@H](C(=O)NCC(=O)O)C(C)C)C(C)C` (X1-[NH(CH2CH2O)6CH2CO]MGLGLHLLVLAAALQGAWSQAPPKKKRKVG-OH), the Stability [1] is reported as “Stable”, the Activity (HEp-2 [2]) is reported as “Not toxic” and the Activity [3] is reported as “tde”. For the same molecule, the Stability [4] was “Stable” and the Activity (HEp-2 [5]) was “Not toxic”.
With `CC(C)[C@H](NC(=O)[C@H](CCCCN)NC(=O)[C@H](CCCNC(=N)N)NC(=O)[C@H](CCCCN)NC(=O)[C@H](CCCCN)NC(=O)[C@H](CCCCN)NC(=O)[C@@H]1CCCN1C(=O)[C@@H]1CCCN1C(=O)[C@H](C)NC(=O)COCCOCCOCCOCCOCCOCCNC(=O)COCC(=O)Nc1ccc(-c2c3nc(c(-c4ccccc4)c4ccc([nH]4)c(-c4ccccc4)c4nc(c(-c5ccccc5)c5ccc2[nH]5)C=C4)C=C3)cc1)C(=O)N[C@@H](CCC(=O)O)C(=O)N[C@@H](CC(=O)O)C(=O)N1CCC[C@H]1C(=O)N[C@@H](CCCNC(=N)N)C(=O)N[C@@H](CCCCN)C(=O)N[C@@H](CCCCN)C(=O)N[C@@H](CCCNC(=N)N)C(=O)N[C@@H](CCCNC(=N)N)C(=O)N[C@@H](CCC(N)=O)C(=O)N[C@@H](CCCNC(=N)N)C(=O)N[C@@H](CCCNC(=N)N)C(=O)N[C@@H](CCCNC(=N)N)C(=O)N1CCC[C@H]1C(=O)N1CCC[C@H]1C(=O)N[C@@H](CCC(N)=O)C(=O)NCC(=O)O` (X1-[NH(CH2CH2O)6CH2CO]APPKKKRKVEDPRKKRRQRRRPPQG-OH) the IC50 (HEp-2 [6]) was 7.5 µM, the Stability [1] was “Stable” and the IC50 (HEp-2 [7]) was 34 µM. For the same molecule, the Activity [3] was “tde” and the Stability [4] was “Stable”.
With `CC[C@H](C)[C@H](NC(=O)[C@H](CCCCN)NC(=O)[C@@H](NC(=O)[C@H](CCC(N)=O)NC(=O)[C@H](CCCNC(=N)N)NC(=O)COCCOCCOCCOCCOCCOCCNC(=O)COCC(=O)Nc1ccc(-c2c3nc(c(-c4ccccc4)c4ccc([nH]4)c(-c4ccccc4)c4nc(c(-c5ccccc5)c5ccc2[nH]5)C=C4)C=C3)cc1)[C@@H](C)CC)C(=O)N[C@@H](Cc1c[nH]c2ccccc12)C(=O)N[C@@H](Cc1ccccc1)C(=O)N[C@@H](CCC(N)=O)C(=O)N[C@@H](CC(N)=O)C(=O)N[C@@H](CCCNC(=N)N)C(=O)N[C@@H](CCCNC(=N)N)C(=O)N[C@@H](CCSC)C(=O)N[C@@H](CCCCN)C(=O)N[C@@H](Cc1c[nH]c2ccccc12)C(=O)N[C@@H](CCCCN)C(=O)N[C@@H](CCCCN)C(=O)N[C@@H](C)C(=O)N1CCC[C@H]1C(=O)N1CCC[C@H]1C(=O)N[C@@H](CCCCN)C(=O)N[C@@H](CCCCN)C(=O)N[C@@H](CCCCN)C(=O)N[C@@H](CCCNC(=N)N)C(=O)N[C@@H](CCCCN)C(=O)N[C@H](C(=O)NCC(=O)O)C(C)C` (X1-[NH(CH2CH2O)6CH2CO]RQIKIWFQNRRMKWKKAPPKKKRKVG-OH) the IC50 (HEp-2 [6]) was 9.3 µM, the Stability [1] was “Stable” and the IC50 (HEp-2 [7]) was 53 µM. For the same molecule, the Activity [3] was “tde” and the Stability [4] was “Stable”.
